These results are taken from ChEMBL document CHEMBL4038329, “Side-Chain Modified Ergosterol and Stigmasterol Derivatives as Liver X Receptor Agonists” (J Med Chem, 2017).

Series [1] can be described thus: Agonist activity at LXR in human U937 cells assessed as upregulation of SCD1 mRNA levels at 10 uM after 6 hrs by qPCR analysis relative to control. The series is classed as cell-based. Conditions: human, 6 h, 10 µM. In a few lines:
(§1)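 U937 cells, 3x10⁶ in 10 ml RPMI with 10% FBS, differentiated with PMA 10 ng/ml for 72 h at 37 °C, then treated with ligand (10 μM) for 6 h. Total RNA was isolated with TRIZOL; 2 µg was reverse-transcribed for 1 h at 42 °C. Transcripts were measured by qPCR. Mean ± SD of three biological samples; ANOVA with Dunnett's test.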
On the technique in general: Quantitative PCR measures a nucleic acid by following its amplification.

The nature of series [2]: Agonist activity at LXR in human HepG2 cells assessed as upregulation of FASN mRNA levels at 10 uM after 6 hrs by qPCR analysis. The series is classed as cell-based. The essentials: (§2)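 HepG2 cells treated with ligand (10 μM). Total RNA was extracted with TRIZOL; 2 µg was reverse-transcribed (1 h, 42 °C). SREBP1c, FASN and SCD1 transcripts were measured by qPCR. Mean ± SD of three biological samples; ANOVA with Dunnett's test.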

A short description of series [3]: Agonist activity at LXR in human U937 cells assessed as upregulation of FASN mRNA levels at 10 uM after 6 hrs by qPCR analysis. The series is classed as cell-based. The essentials: as §1
The nature of series [4]: Agonist activity at LXR in human U937 cells assessed as upregulation of SREBP1c mRNA levels at 10 uM after 6 hrs by qPCR analysis. The series is classed as cell-based. In a few lines: as §1
For series [5], the species on record is Homo sapiens. The experiment in a line: Agonist activity at LXR in human U937 cells assessed as downregulation of LPS-induced TNFalpha mRNA expression at 10 uM after 6 hrs by qPCR analysis. The series is classed as cell-based. In a few lines: (§3)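 PMA-differentiated U937 cells (10 ng/ml PMA, 72 h) were given LPS 100 ng/ml together with compound (10 μM) for 6 h. CCL2 and TNFα mRNA were measured by qPCR after TRIZOL RNA extraction and reverse transcription. Three biological samples per group, mean ± SD.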

For series [6], the species on record is Homo sapiens. The experiment in a line: Agonist activity at LXR in human U937 cells assessed as upregulation of ABCA1 mRNA levels at 10 uM after 6 hrs by qPCR analysis. The series is classed as cell-based. In a few lines:
as §1

Series [7] is described as follows: Agonist activity at LXR in human HepG2 cells assessed as upregulation of SREBP1c mRNA levels at 10 uM after 6 hrs by qPCR analysis. The series is classed as cell-based. The essentials:
as §2

Series [8] can be described thus: Agonist activity at LXR in human U937 cells assessed as upregulation of FASN mRNA levels at 10 uM after 16 hrs by qPCR analysis. The series is classed as cell-based.
A short description of series [9]: Agonist activity at LXR in human U937 cells assessed as upregulation of SCD1 mRNA levels at 10 uM after 16 hrs by qPCR analysis. The series is classed as cell-based.
Series [10] is described as follows: Agonist activity at LXR in human HepG2 cells assessed as upregulation of SCD1 mRNA levels at 10 uM after 6 hrs by qPCR analysis. The series is classed as cell-based. The essentials: as §2
Series [11] concerns the target T1, Oxysterols receptor LXR-alpha (Homo sapiens) (UniProt Q13133).
T1 sequence (whole entry): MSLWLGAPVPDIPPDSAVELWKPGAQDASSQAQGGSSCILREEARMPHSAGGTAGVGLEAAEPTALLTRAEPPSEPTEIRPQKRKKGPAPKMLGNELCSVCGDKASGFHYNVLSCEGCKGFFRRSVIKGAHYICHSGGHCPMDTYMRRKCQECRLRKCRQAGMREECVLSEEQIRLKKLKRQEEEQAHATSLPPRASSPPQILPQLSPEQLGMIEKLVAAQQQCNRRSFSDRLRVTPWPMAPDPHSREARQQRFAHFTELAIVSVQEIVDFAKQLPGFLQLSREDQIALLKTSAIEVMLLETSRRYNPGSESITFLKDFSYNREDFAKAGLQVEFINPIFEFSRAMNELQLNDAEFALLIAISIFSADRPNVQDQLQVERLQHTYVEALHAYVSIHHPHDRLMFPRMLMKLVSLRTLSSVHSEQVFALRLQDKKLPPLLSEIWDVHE
The experiment in a line: Activation of GAL4 fused human LXR alpha expressed in HEK293 cells after 24 hrs by luciferase reporter gene assay relative to 22R-HC. The series is classed as cell-based. In a few lines: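 HEK293 cells carrying the Gal4-LXR-α or Gal4-LXR-β chimera plus the pMH100X4-TK-luc and Renilla reporters. Treatment started 6 h post-transfection and ran 24 h. Dual luciferase read-out. Efficacy is given as % of the response to 8 μM 22R-HC, ± SD, from three to five independent experiments.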
Background: A reporter such as luciferase makes a cellular process visible.

The target in series [12] is T2, Oxysterols receptor LXR-beta (Homo sapiens, UniProt P55055).
T2 sequence (P55055 whole entry): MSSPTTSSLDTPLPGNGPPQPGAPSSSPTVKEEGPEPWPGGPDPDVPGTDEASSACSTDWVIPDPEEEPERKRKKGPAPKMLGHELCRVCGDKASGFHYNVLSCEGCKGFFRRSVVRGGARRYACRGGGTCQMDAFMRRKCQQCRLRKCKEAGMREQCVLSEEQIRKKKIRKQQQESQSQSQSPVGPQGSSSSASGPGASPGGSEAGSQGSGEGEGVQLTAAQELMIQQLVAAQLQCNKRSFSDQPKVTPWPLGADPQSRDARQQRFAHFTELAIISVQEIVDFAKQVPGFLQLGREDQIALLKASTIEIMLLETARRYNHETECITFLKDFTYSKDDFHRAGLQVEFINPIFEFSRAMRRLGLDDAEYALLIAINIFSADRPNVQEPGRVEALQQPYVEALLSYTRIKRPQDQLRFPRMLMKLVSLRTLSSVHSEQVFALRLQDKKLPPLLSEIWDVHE
The experiment in a line: Activation of GAL4 fused human LXR beta expressed in HEK293 cells after 24 hrs by luciferase reporter gene assay. The series is classed as cell-based. The essentials: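 HEK293 cells (4x10⁴/well), grown in DMEM with 10% FBS at 37 °C under 5% CO₂, transiently co-transfected with pMH100X4-TK-luc, Renilla and the Gal4-LXR-α or Gal4-LXR-β plasmid. Dosing began 6 h after transfection and lasted 24 h, at 32, 16, 8, 4, 2 and 1 μM. Dual luciferase read-out. EC50 came from dose-response curves, averaged over three to five independent experiments, ± SD.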

For series [13], the target named is T3, Peroxisome proliferator-activated receptor gamma (Homo sapiens) (UniProt P37231).
T3 sequence (whole entry): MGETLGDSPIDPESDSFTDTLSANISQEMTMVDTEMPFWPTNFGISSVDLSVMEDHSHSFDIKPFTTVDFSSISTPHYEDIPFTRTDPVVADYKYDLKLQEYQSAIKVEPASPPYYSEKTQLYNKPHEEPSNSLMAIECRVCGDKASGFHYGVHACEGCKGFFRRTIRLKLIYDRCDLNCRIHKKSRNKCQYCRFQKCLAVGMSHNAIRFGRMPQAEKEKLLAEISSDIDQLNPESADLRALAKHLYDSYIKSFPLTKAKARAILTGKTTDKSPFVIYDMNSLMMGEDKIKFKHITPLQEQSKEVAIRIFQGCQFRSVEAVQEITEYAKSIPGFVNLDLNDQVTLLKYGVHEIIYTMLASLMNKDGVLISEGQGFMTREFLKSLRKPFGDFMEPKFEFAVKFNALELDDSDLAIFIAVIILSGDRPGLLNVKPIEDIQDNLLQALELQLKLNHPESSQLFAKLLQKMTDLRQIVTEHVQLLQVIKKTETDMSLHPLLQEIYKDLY
The experiment in a line: Activation of GAL4 fused human PPARgamma expressed in HEK293 cells at 10 uM after 24 hrs by luciferase reporter gene assay.

Series [14] is filed under the species Homo sapiens. The series is described as follows: Agonist activity at LXR in human U937 cells assessed as downregulation of LPS-induced CCL2 mRNA expression at 10 uM after 6 hrs by qPCR analysis. The series is classed as cell-based. In a few lines:
as §3

The target in series [15] is T4, Nuclear receptor subfamily 1 group I member 2 (Homo sapiens, UniProt O75469).
T4 sequence (O75469 whole entry): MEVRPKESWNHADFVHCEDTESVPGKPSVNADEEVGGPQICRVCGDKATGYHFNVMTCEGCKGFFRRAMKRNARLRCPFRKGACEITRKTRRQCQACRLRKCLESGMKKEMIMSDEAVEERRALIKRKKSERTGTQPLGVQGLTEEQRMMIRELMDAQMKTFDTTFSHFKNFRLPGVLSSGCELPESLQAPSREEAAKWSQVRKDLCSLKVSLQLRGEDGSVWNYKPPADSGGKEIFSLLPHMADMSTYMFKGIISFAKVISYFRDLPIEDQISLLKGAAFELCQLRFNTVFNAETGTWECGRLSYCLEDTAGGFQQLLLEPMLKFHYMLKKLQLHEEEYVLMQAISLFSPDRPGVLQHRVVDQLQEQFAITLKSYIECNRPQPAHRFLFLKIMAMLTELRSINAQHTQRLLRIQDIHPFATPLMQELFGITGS
The series is described as follows: Activation of GAL4 fused human PXR expressed in HEK293 cells at 10 uM by luciferase reporter gene assay. Conditions: hek293, 10 µM.

A further series relates to HEK293. The series is described as follows: Activation of GAL4 fused human RXR expressed in HEK293 cells at 10 uM after 24 hrs by luciferase reporter gene assay.
For series [16], the target named is T5, Bile acid receptor (Homo sapiens) (UniProt Q96RI1).
T5 sequence (whole entry): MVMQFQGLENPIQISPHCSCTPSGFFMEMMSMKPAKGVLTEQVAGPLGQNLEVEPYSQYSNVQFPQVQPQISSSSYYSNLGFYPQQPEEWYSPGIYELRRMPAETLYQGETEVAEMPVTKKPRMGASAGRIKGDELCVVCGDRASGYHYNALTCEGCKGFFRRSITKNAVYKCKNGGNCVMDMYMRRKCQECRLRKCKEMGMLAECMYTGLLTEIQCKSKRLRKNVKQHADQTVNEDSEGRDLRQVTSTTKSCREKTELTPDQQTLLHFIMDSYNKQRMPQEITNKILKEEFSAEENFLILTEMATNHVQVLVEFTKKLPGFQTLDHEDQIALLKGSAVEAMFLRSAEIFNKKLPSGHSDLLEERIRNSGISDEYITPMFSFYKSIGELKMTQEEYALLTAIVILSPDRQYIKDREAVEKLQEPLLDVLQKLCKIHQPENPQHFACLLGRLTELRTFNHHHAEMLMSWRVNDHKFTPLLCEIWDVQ
The series is described as follows: Activation of GAL4 fused human FXR expressed in HEK293 cells at 10 uM by luciferase reporter gene assay.

Active and inactive are the calls of the source. The rule behind the calls is not given here.

On to `CC(C)CC[C@@H](O)[C@@H](C)[C@H]1CC[C@H]2[C@@H]3CC=C4C[C@@H](O)CC[C@]4(C)[C@H]3CC[C@]12C` [22(R)-HYDROXYCHOLESTEROL], for which the Activity result in series [1], in series [2], in series [3], in [4], in [7] and in [8] was “Not Active” in each case. The Activity entry in [9] and in series [10] was “Not Active” each time. For the same molecule, the result in the series listed under Homo sapiens [5] and in the series filed under Homo sapiens [6] was Active.
As to `CC(C)[C@@H](C)[C@@H](O)C[C@@H](C)[C@H]1CC[C@H]2C3=CC=C4C[C@@H](O)CC[C@]4(C)[C@H]3CC[C@]12C`, the Efficacy in [11] is 159%. Further, the Activity entry is “Not Active” in series [1]; “Not Active” in [2]; “Not Active” in [3]; “Not Active” in series [4]; “Not Active” in series [7]; “Active” in series [15]. Besides, the Activity result in series [10] is given as “Not Active”. For the same molecule, the EC50 entry in series [12] was “Not Active”. In addition, the result (in series [13]; in the series on HEK293) was inactive. Also, the outcome in the series listed under Homo sapiens [5], in the series listed under Homo sapiens [14] and in the series listed under Homo sapiens [6] was Active.
As to `CC[C@H](C[C@@H](O)[C@@H](C)[C@H]1CC[C@H]2[C@@H]3CC=C4C[C@@H](O)CC[C@]4(C)[C@H]3CC[C@]12C)C(C)C`, the Activity entry in [1], in [2], in series [3], in series [4], in series [7] and in [10] was “Not Active” each time. The outcome (in [13]; in the series on HEK293) was inactive. The result (in the series filed under Homo sapiens [6]; in series [16]) was Active.
